Laboratory results from ChEMBL document CHEMBL3997800, “Discovery of Multitarget Agents Active as Broad-Spectrum Antivirals and Correctors of Cystic Fibrosis Transmembrane Conductance Regulator for Associated Pulmonary Diseases” (J Med Chem, 2017).
Activity calls are given as the source filed them. The rule behind the calls is not given here.

Tests used:
[1] = biological target: CDK9/cyclin T1 (Homo sapiens) (UniProt O60563+P50750); experiment: Inhibition of CDK9/cyclin T1 (unknown origin) assessed as residual activity at 100 uM by ADP-Glo bioluminescence assay relative to control relative to control; type: protein-complex assay
How it was run: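 Kinase reactions followed manufacturer's instructions with 10-50 ng enzyme, in 10 µL for 10 min at 30 °C; NP-40 or BSA added for some kinases. Compound at 100 µM. Residual activity is the mean of two independent replicates.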

rhinovirus B14 = experiment: Antiviral activity against Rhinovirus 14 after 2 to 3 days by cell based MTS assay; type: functional; settings: Rhinovirus B; read-out: EC50
[2] = test system: Cystic fibrosis transmembrane conductance regulator (Homo sapiens), P13569 [F508del]; experiment: Corrector activity at CFTR F508 deletion mutant (unknown origin) expressed in HEK293 cells assessed as increase in steady-state level of F508 deletion mutant at plasma membrane at 10 uM preincubated for 24 hrs followed by compound washout by pHTomato dye based fluorescence imaging method; type: cell-based
How it was run: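 HEK293 cells were transiently transfected (Lipofectamine 2000) with F508del-CFTR-pHTomato plus co-expressed soluble eGFP, then kept 24 h at 37 °C. Next, 24 h at 30 °C with 10 μM drug. Imaging in pH 7.4 HEPES buffer, then extracellular pH shifted to ~6.5 (MES) and ~8.8 (Tris). The eGFP-normalized fluorescence rise (ΔF) estimates membrane CFTR.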

[3] = biological target: PI3-kinase p110-alpha/p85-alpha (Homo sapiens) (UniProt P27986+P42336); experiment: Inhibition of full length recombinant human N-terminal His6-tagged PI3Kalpha (1 to 1068 residues)/full length human N-terminal myc-tagged P85alpha (1 to 724 residues) expressed in Sf9 insect cells assessed as residual activity at 100 uM using PI : PS as substrate in presence of [gamma-33P]-ATP by scintillation counting method relative to control
Poliovirus 1 = experiment: Antiviral activity against Poliovirus 1 after 2 to 3 days by cell based MTS assay; type: functional; settings: Enterovirus C
How it was run: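 Vero cells seeded at 20 000/well in MEM with 2% FCS. Three 8-step 1:5 dilution series from 100 μM, then virus, then cells; 2–3 days until maximal CPE. Read-out: 5% MTS for 1.5 h at 37°C, absorbance at 498 nm, expressed as % of untreated controls. EC50 taken as the median of 3 dose-response curves.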

Enterovirus A71 = experiment: Antiviral activity against Enterovirus 71 infected in RD cells assessed as reduction in virus-induced cytopathic effect incubated for 2 to 3 days; type: functional, cell-based; settings: Enterovirus A, RD; read-out: EC50
How it was run: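 RD cells seeded at 20 000/well in MEM with 2% FCS and infected with EV71. Three 8-step 1:5 dilution series from 100 μM. Incubated 2-3 days until maximal CPE, then scored for CPE reduction. EC50 is the median of three dose-response curves.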

[4] = Cytotoxicity against human RD cells assessed as change in cell morphology by microscopic method; type: cell-based
How it was run: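 Uninfected, compound-treated RD cells were inspected by microscope. CC50 was taken from microscopically detectable alteration of cell morphology.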

Cystic fibrosis transmembrane conductance regulator (Homo sapiens), P13569 [F508del], sequence (P13569 as listed by the source): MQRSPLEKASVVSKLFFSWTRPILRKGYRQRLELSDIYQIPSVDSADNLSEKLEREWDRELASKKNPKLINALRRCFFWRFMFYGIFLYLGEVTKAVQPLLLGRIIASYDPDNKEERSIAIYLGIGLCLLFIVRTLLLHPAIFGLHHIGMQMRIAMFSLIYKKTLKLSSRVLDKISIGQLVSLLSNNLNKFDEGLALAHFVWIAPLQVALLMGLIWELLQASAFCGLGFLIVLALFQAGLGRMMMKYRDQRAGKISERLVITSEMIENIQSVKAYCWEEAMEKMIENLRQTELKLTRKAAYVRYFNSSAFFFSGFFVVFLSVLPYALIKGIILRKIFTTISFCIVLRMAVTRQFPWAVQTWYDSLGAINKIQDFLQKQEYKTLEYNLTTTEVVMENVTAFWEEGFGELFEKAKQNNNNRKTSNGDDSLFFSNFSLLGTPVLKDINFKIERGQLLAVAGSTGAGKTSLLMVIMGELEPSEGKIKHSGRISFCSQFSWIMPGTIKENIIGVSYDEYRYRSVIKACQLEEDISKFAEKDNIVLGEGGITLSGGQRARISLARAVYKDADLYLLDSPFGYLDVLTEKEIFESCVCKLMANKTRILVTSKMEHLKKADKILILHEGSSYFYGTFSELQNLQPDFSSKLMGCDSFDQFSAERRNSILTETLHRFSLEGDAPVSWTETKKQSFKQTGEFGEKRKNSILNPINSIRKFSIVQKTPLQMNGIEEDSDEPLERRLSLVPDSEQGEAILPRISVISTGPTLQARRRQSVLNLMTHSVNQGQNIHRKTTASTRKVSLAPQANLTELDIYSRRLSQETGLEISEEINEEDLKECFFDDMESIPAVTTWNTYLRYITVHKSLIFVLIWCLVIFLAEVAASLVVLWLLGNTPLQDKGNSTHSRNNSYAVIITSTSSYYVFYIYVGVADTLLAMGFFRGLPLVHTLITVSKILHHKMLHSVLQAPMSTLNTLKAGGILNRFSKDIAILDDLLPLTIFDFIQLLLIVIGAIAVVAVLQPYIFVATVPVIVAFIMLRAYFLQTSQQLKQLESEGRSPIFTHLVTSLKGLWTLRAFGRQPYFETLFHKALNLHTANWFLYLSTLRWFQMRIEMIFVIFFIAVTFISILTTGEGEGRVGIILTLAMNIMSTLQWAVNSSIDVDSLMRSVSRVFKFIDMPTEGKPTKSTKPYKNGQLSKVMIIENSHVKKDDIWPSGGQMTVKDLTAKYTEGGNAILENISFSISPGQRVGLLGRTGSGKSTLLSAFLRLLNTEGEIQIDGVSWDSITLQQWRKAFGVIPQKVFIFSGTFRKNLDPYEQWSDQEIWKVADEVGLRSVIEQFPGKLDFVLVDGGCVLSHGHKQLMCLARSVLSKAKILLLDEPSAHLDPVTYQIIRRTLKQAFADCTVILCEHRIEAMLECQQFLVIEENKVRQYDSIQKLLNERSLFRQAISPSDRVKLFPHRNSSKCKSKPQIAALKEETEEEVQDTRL

Structure (SMILES): CC(=O)c1cccc(Nc2nc(-c3sc(NC(=O)OC(C)(C)C)nc3C)cs2)c1
- Activity [1]: 57%
- EC50 (rhinovirus B14): > 232 µM
- Activity [2]: Active
- Activity [3]: 64%
- EC50 (Poliovirus 1): 13.3 µM
- EC50 (Enterovirus A71): 1.42 µM
- CC50 [4]: 101 µM
